Measurements: ChEMBL document CHEMBL1122018, “Synthesis and orexigenic activity of some 1-methyl-4-piperidylidene-Substituted pyrrolo[2,1-g][3] benzazepine and dibenzocycloheptene derivatives” (1982)

What was measured:
Format in all cases: functional
Felis catus [1] = assay: Average food consumed at the dose of 0.063 mg/kg (po) using 10 cats per dose level at 60 min (control day/ test day); 37/178
Felis catus [2] = assay: Average food consumed at the dose of 0.25 mg/kg (po) using 10 cats per dose level at 180 min (control day/ test day); 46/239
Felis catus [3] = assay: Average food consumed at the dose of 0.016 mg/kg (po) using 10 cats per dose level at 180 min (control day/ test day); 33/182
Felis catus [4] = assay: Average food consumed at the dose of 0.063 mg/kg (po) using 10 cats per dose level at 180 min (control day/ test day); 62/219
Felis catus [5] = assay: Average food consumed at the dose of 0.50 mg/kg (po) using 10 cats per dose level at 60 min (control day/ test day); 44/217; settings: dose 0.5 mg/kg
Procedure, shortened: (§1)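 Cats given test compound suspended in 1% methylcellulose, or 1% methylcellulose placebo, by gavage 30 min before a preweighed test meal. Food was offered in surplus for 3 h, and intake was found by reweighing at 30, 60 and 180 min. Ten cats per dose, each dosed no more than once weekly. Test-day intake was compared with the preceding control day by two-tailed paired t test (p < 0.05); values are mean ± SD.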

Felis catus [6] = assay: Average food consumed at the dose of 0.063 mg/kg (po) using 10 cats per dose level at 30 min (control day/ test day); 28/137
Felis catus [7] = assay: Average food consumed at the dose of 0.25 mg/kg (po) using 10 cats per dose level at 60 min (control day/ test day); 40/208; procedure, shortened: as §1
Felis catus [8] = assay: Average food consumed at the dose of 0.016 mg/kg (po) using 10 cats per dose level at 60 min (control day/ test day); 16/119
Felis catus [9] = assay: Average food consumed at the dose of 0.50 mg/kg (po) using 10 cats per dose level at 30 min (control day/ test day); 51/189; settings: dose 0.5 mg/kg; procedure, shortened: as §1
Felis catus [10] = assay: Average food consumed at the dose of 0.50 mg/kg (po) using 10 cats per dose level at 180 min (control day/ test day); 46/243; settings: dose 0.5 mg/kg; procedure, shortened: as §1
Felis catus [11] = assay: Average food consumed at the dose of 0.016 mg/kg (po) using 10 cats per dose level at 30 min (control day/ test day); 16/91
Felis catus [12] = assay: Average food consumed at the dose of 0.25 mg/kg (po) using 10 cats per dose level at 30 min (control day/ test day); 33/172; procedure, shortened: as §1
Felis catus [13] = assay: Average food consumed at the dose of 0.25 mg/kg (po) using 10 cats per dose level at 30 min (control day/ test day); 38/175; procedure, shortened: as §1
Felis catus [14] = assay: Average food consumed at the dose of 0.016 mg/kg (po) using 10 cats per dose level at 30 min (control day/ test day); 21/142
Felis catus [15] = assay: Average food consumed at the dose of 0.016 mg/kg (po) using 10 cats per dose level at 180 min (control day/ test day); 45/215
Felis catus [16] = assay: Average food consumed at the dose of 0.063 mg/kg (po) using 10 cats per dose level at 30 min (control day/ test day); 13/120
Felis catus [17] = assay: Average food consumed at the dose of 0.063 mg/kg (po) using 10 cats per dose level at 60 min (control day/ test day); 22/144
Felis catus [18] = assay: Average food consumed at the dose of 0.25 mg/kg (po) using 10 cats per dose level at 180 min (control day/ test day); 50/239
Felis catus [19] = assay: Average food consumed at the dose of 0.50 mg/kg (po) using 10 cats per dose level at 60 min (control day/ test day); 35/219; settings: dose 0.5 mg/kg; procedure, shortened: as §1
Felis catus [20] = assay: Average food consumed at the dose of 0.50 mg/kg (po) using 10 cats per dose level at 30 min (control day/ test day); 39/204; settings: dose 0.5 mg/kg; procedure, shortened: as §1
Felis catus [21] = assay: Average food consumed at the dose of 0.50 mg/kg (po) using 10 cats per dose level at 180 min (control day/ test day); 32/234; settings: dose 0.5 mg/kg; procedure, shortened: as §1
Felis catus [22] = assay: Average food consumed at the dose of 0.25 mg/kg (po) using 10 cats per dose level at 60 min (control day/ test day); 39/212; procedure, shortened: as §1
Felis catus [23] = assay: Average food consumed at the dose of 0.016 mg/kg (po) using 10 cats per dose level at 60 min (control day/ test day); 31/168
Felis catus [24] = assay: Average food consumed at the dose of 0.063 mg/kg (po) using 10 cats per dose level at 180 min (control day/ test day); 50/190
Felis catus [25] = assay: Average food consumed at the dose of 0.063 mg/kg (po) using 10 cats per dose level at 60 min (control day/ test day); 28/130
Felis catus [26] = assay: Average food consumed at the dose of 0.016 mg/kg (po) using 10 cats per dose level at 180 min (control day/ test day); 46/193
Felis catus [27] = assay: Average food consumed at the dose of 0.50 mg/kg (po) using 10 cats per dose level at 180 min (control day/ test day); 50/256; settings: dose 0.5 mg/kg; procedure, shortened: as §1
Felis catus [28] = assay: Average food consumed at the dose of 0.25 mg/kg (po) using 10 cats per dose level at 180 min (control day/ test day); 45/231
Felis catus [29] = assay: Average food consumed at the dose of 0.25 mg/kg (po) using 10 cats per dose level at 60 min (control day/ test day); 35/200; procedure, shortened: as §1
Felis catus [30] = assay: Average food consumed at the dose of 0.063 mg/kg (po) using 10 cats per dose level at 180 min (control day/ test day); 59/195
Felis catus [31] = assay: Average food consumed at the dose of 0.50 mg/kg (po) using 10 cats per dose level at 60 min (control day/ test day); 50/221; settings: dose 0.5 mg/kg; procedure, shortened: as §1
Felis catus [32] = assay: Average food consumed at the dose of 0.25 mg/kg (po) using 10 cats per dose level at 30 min (control day/ test day); 34/165; procedure, shortened: as §1
Felis catus [33] = assay: Average food consumed at the dose of 0.016 mg/kg (po) using 10 cats per dose level at 30 min (control day/ test day); 35/118
Felis catus [34] = assay: Average food consumed at the dose of 0.063 mg/kg (po) using 10 cats per dose level at 30 min (control day/ test day); 14/112
Felis catus [35] = assay: Average food consumed at the dose of 0.50 mg/kg (po) using 10 cats per dose level at 30 min (control day/ test day); 47/190; settings: dose 0.5 mg/kg; procedure, shortened: as §1
Felis catus [36] = assay: Average food consumed at the dose of 0.016 mg/kg (po) using 10 cats per dose level at 60 min (control day/ test day); 41/160

SMILES: CN1CCC(=C2c3ccccc3C=Cn3cccc32)CC1.O=C(O)C(=O)O
- Average consumed (Felis catus [1]): 100 g
- Average consumed (Felis catus [2]): 183 g
- Average consumed (Felis catus [3]): 126 g
- Average consumed (Felis catus [4]): 166 g
- Average consumed (Felis catus [5]): 148 g
- Average consumed (Felis catus [6]): 66 g
- Average consumed (Felis catus [7]): 134 g
- Average consumed (Felis catus [8]): 69 g
- Average consumed (Felis catus [9]): 133 g
- Average consumed (Felis catus [10]): 193 g
- Average consumed (Felis catus [11]): 43 g
- Average consumed (Felis catus [12]): 113 g

SMILES: CN1CCC(=C2c3ccccc3CCn3cccc32)CC1.O=C(O)C(=O)O
- Average consumed (Felis catus [13]): 91 g
- Average consumed (Felis catus [14]): 77 g
- Average consumed (Felis catus [15]): 159 g
- Average consumed (Felis catus [16]): 52 g
- Average consumed (Felis catus [17]): 74 g
- Average consumed (Felis catus [18]): 175 g
- Average consumed (Felis catus [19]): 137 g
- Average consumed (Felis catus [20]): 117 g
- Average consumed (Felis catus [21]): 166 g
- Average consumed (Felis catus [22]): 124 g
- Average consumed (Felis catus [23]): 106 g
- Average consumed (Felis catus [24]): 133 g

SMILES: CN1CCC(=C2c3ccccc3C=Cc3ccccc32)CC1 [CYPROHEPTADINE]
- Average consumed (Felis catus [25]): 80 g
- Average consumed (Felis catus [26]): 157 g
- Average consumed (Felis catus [27]): 194 g
- Average consumed (Felis catus [28]): 179 g
- Average consumed (Felis catus [29]): 129 g
- Average consumed (Felis catus [30]): 134 g
- Average consumed (Felis catus [31]): 157 g
- Average consumed (Felis catus [32]): 109 g
- Average consumed (Felis catus [33]): 75 g
- Average consumed (Felis catus [34]): 56 g
- Average consumed (Felis catus [35]): 135 g
- Average consumed (Felis catus [36]): 108 g
